pIC50: −log10 of the molar value. Active and inactive are the calls of the source. No cut-off for these calls is given here.
What was measured:
[1] = target: Casein kinase 2 (Homo sapiens, UniProt P67870+P68400+P19784+Q8NEV1); test: Inhibition of CK2 (unknown origin) at 10 micromol/L in presence of [gamma-33P]ATP relative to control; type: protein assay; details: dose 10.0 µmol/L
[2] = target: Casein kinase I isoform gamma-3 (Homo sapiens) (UniProt Q9Y6M4); test: Inhibition of N-terminal 6His-tagged recombinant human CK1gamma3 (1 to 330 residues) expressed in baculovirus infected Sf21 cells assessed as residual activity at 0.1 uM relative to control
Chain of Casein kinase I isoform gamma-3 (Homo sapiens) (Q9Y6M4 whole entry, looked up, the tested form may be a part, canonical isoform): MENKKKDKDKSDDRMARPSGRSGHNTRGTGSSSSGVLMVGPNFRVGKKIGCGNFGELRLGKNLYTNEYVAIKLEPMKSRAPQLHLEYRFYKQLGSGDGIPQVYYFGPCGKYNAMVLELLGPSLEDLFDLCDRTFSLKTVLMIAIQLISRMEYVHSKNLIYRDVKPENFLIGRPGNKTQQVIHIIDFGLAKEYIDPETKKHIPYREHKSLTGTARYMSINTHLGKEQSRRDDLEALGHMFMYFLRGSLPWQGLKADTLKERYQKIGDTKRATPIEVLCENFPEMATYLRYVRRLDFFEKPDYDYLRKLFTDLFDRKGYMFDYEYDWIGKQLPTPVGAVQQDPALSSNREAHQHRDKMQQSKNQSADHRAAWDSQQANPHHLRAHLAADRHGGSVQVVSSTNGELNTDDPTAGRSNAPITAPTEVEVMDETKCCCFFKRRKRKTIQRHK

[3] = target: Insulin receptor-related protein (Homo sapiens) (UniProt P14616); test: Inhibition of N-terminal 6His-tagged recombinant human IRR (944 to 1266 residues) expressed in baculovirus infected Sf21 cells assessed as residual activity at 0.1 uM relative to control
Chain of Insulin receptor-related protein (Homo sapiens) (P14616 27-742 limits assumed): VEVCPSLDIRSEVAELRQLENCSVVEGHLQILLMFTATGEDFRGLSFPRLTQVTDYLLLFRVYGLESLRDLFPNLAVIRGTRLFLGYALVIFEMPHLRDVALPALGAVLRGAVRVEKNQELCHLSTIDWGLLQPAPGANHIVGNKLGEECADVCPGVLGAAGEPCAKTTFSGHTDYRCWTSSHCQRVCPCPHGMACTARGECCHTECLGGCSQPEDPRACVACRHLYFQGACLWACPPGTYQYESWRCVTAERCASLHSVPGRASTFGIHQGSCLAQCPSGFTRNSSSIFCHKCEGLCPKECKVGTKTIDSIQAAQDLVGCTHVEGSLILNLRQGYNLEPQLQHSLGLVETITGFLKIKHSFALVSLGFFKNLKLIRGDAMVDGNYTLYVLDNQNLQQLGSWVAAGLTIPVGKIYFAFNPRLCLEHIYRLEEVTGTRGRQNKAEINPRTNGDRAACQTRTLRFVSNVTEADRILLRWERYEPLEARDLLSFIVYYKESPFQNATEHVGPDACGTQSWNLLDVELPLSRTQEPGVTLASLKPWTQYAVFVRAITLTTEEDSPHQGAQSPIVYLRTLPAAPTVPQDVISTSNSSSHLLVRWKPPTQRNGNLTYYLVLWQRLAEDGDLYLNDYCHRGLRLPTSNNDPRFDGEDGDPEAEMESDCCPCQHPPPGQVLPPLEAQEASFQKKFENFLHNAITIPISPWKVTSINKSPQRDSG
Chain of Insulin receptor-related protein (Homo sapiens) (P14616 747-1297 limits assumed): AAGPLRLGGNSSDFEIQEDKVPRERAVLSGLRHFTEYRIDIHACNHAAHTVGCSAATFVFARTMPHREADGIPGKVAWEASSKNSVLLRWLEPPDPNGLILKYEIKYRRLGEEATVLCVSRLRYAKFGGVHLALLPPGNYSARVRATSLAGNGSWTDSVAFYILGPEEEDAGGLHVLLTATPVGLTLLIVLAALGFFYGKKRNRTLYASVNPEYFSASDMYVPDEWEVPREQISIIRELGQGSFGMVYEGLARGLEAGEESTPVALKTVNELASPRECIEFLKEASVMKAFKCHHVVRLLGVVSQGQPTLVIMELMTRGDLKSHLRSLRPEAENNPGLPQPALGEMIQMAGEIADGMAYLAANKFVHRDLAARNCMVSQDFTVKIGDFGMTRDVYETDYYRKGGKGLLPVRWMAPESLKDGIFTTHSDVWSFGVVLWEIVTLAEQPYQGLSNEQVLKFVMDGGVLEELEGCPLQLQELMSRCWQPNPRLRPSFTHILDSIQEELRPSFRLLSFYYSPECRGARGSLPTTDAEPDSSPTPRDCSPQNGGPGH

[4] = target: PAS domain-containing serine/threonine-protein kinase (Homo sapiens) (UniProt Q96RG2); test: Inhibition of human PASK assessed as residual activity at 0.1 uM relative to control
[5] = target: Cytoplasmic tyrosine-protein kinase BMX (Homo sapiens) (UniProt P51813); test: Inhibition of recombinant human Bmx assessed as residual activity at 1 uM relative to control
Chain of Cytoplasmic tyrosine-protein kinase BMX (Homo sapiens) (P51813 whole entry, the tested form may be a part): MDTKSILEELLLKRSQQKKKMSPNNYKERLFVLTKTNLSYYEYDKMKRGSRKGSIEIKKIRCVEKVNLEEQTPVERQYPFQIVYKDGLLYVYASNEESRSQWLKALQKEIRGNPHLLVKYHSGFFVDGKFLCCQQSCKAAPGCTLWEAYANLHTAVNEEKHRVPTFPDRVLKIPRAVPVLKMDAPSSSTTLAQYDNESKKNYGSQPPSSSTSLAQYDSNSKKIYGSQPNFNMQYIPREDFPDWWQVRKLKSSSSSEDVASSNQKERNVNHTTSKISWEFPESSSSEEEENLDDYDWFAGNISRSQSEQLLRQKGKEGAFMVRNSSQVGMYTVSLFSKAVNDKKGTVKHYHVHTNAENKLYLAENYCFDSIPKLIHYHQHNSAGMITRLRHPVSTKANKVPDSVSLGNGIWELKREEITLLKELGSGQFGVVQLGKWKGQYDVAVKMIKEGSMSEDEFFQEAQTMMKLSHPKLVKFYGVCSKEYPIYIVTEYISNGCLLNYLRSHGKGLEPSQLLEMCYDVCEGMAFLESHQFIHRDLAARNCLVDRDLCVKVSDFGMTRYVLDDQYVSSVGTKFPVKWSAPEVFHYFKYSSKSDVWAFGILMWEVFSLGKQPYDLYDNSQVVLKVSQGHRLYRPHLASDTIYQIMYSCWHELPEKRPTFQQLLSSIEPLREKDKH

[6] = target: Tyrosine-protein kinase HCK (Homo sapiens) (UniProt P08631); test: Inhibition of N-terminal 6His-tagged recombinant human Hck (230 to 497 residues) expressed in baculovirus infected Sf21 cells assessed as residual activity at 1 uM relative to control
Chain of Tyrosine-protein kinase HCK (Homo sapiens) (P08631 2-526 limits assumed): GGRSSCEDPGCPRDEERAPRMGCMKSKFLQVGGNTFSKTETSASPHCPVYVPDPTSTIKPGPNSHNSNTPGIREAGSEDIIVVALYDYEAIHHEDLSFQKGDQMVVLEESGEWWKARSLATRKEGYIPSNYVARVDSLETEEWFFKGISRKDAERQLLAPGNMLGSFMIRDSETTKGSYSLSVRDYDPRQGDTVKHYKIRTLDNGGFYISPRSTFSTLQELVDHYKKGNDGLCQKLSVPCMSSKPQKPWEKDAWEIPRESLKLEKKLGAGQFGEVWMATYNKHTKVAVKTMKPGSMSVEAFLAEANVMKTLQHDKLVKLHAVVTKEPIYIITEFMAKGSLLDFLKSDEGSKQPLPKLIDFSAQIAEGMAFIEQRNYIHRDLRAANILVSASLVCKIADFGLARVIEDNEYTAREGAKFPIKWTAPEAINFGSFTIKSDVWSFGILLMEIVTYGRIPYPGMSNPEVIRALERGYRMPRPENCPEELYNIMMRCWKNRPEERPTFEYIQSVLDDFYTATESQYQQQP

[7] = target: Maternal embryonic leucine zipper kinase (Homo sapiens) (UniProt Q14680); test: Inhibition of N-terminal GST-tagged recombinant human MELK (1 to 340 residues) expressed in baculovirus infected Sf21 cells assessed as residual activity at 1 uM relative to control
Chain of Maternal embryonic leucine zipper kinase (Homo sapiens) (Q14680 whole entry, looked up, the tested form may be a part): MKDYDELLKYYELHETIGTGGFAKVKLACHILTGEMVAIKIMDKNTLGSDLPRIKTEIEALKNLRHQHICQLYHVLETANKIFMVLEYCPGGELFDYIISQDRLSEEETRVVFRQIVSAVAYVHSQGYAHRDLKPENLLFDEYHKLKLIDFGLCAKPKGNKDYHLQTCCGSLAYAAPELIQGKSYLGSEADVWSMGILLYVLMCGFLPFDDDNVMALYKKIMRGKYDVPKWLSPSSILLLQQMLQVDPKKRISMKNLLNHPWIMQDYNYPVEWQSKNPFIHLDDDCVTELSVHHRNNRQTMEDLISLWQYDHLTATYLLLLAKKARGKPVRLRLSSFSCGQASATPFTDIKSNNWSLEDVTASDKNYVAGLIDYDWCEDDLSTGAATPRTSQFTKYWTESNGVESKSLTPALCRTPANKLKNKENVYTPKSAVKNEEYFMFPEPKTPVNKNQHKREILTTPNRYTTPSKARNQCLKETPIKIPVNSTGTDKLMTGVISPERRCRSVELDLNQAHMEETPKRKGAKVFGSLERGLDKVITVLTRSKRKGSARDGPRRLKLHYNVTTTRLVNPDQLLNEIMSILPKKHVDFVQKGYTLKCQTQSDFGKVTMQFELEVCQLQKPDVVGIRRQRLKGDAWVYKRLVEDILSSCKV

[8] = target: Tyrosine-protein kinase Mer (Homo sapiens) (UniProt Q12866); test: Inhibition of N-terminal GST-tagged recombinant human Mer (557 to 882 residues) expressed in baculovirus infected Sf21 cells assessed as residual activity at 1 uM relative to control
[9] = target: Serine/threonine-protein kinase PAK 3 (Homo sapiens) (UniProt O75914); test: Inhibition of C-terminal 6His-tagged recombinant human full-length PAK3 expressed in baculovirus infected Sf21 cells assessed as residual activity at 1 uM relative to control
[10] = target: Mitogen-activated protein kinase 12 (Homo sapiens) (UniProt P53778); test: Inhibition of recombinant GST fusion protein corresponding to full-length human SAPK3 expressed in E. coli assessed as residual activity at 1 uM relative to control
Chain of Mitogen-activated protein kinase 12 (Homo sapiens) (P53778 whole entry, the tested form may be a part): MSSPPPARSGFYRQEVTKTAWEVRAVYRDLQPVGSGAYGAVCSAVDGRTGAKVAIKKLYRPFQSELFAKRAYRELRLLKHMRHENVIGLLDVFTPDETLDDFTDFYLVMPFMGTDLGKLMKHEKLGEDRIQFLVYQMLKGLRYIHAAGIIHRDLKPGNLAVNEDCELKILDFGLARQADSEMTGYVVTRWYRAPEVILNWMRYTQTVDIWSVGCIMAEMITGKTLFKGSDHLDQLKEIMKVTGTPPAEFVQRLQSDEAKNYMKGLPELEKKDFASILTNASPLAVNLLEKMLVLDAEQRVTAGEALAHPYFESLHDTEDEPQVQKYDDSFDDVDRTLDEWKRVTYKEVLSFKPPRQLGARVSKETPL

[11] = target: Serine/threonine-protein kinase SIK1 (Homo sapiens) (UniProt P57059); test: Inhibition of N-terminal 6His-tagged recombinant human SIK (1 to 281 residues) expressed in baculovirus infected Sf21 cells assessed as residual activity at 1 uM relative to control
Chain of Serine/threonine-protein kinase SIK1 (Homo sapiens) (P57059 whole entry, the tested form may be a part): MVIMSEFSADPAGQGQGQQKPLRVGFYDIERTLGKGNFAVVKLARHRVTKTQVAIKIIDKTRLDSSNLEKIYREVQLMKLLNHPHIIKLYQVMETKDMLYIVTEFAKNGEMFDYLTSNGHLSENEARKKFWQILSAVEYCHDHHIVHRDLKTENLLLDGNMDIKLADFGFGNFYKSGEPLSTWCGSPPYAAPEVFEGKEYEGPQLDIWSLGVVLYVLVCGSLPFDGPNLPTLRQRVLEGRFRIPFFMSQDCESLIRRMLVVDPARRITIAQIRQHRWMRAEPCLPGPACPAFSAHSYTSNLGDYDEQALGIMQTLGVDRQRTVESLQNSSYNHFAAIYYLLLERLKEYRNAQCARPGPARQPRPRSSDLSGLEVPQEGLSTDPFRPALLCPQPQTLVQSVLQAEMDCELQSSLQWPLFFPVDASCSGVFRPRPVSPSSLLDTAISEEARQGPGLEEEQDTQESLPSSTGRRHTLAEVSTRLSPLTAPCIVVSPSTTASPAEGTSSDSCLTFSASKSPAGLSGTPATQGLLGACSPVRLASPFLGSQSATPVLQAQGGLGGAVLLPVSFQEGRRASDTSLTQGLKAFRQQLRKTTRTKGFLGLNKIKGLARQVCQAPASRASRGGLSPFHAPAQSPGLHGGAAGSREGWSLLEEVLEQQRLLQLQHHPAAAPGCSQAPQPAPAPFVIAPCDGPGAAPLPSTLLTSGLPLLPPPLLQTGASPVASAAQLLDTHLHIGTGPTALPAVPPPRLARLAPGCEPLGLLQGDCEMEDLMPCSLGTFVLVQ

[12] = test system: CAL-51; test: Antiproliferative activity against human CAL-51 cells assessed as inhibition of cell growth incubated for 72 hrs by cell-titer glo assay; type: functional, cell-based; details: CAL-51, 72 h
Method in brief: (§1)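 Cells seeded 10,000–30,000/cm² (adherent) or 100,000/mL (suspension) in medium with 10% fetal calf serum; after 24 h treated in duplicate with serial dilutions for 72 h. Viable cells read by CellTiter-Glo luminescence; IC50 from sigmoidal fit; at least two independent experiments.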

[13] = test system: BT-20; test: Antiproliferative activity against human BT-20 cells assessed as inhibition of cell growth incubated for 72 hrs by cell-titer glo assay; type: functional, cell-based; details: BT-20, 72 h; method in brief: as §1
[14] = test system: COLO 205; test: Antiproliferative activity against human COLO 205 cells assessed as inhibition of cell growth incubated for 72 hrs by cell-titer glo assay; type: functional, cell-based; details: COLO 205, 72 h; method in brief: as §1
[15] = test system: COLO-741; test: Antiproliferative activity against human COLO-741 cells assessed as inhibition of cell growth incubated for 72 hrs by cell-titer glo assay; type: functional, cell-based; details: COLO-741, 72 h; method in brief: as §1
[16] = test system: SW480; test: Antiproliferative activity against human SW480 cells assessed as inhibition of cell growth incubated for 72 hrs by cell-titer glo assay; type: functional, cell-based; details: SW480, 72 h
[17] = test system: NCI-H23; test: Antiproliferative activity against human NCI-H23 cells assessed as inhibition of cell growth incubated for 72 hrs by cell-titer glo assay; type: functional, cell-based; details: NCI-H23, 72 h
Method in brief: (§2)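 Cells from ATCC or ECACC, kept in supplier-recommended medium with 1% penicillin-streptomycin at 37°C, 5% CO₂. Seeded at 10,000–30,000/cm² (adherent) or 100,000/mL (nonadherent) in medium with 10% fetal calf serum. Dosed after 24 h in duplicate with serial dilutions. Viable cells read by CellTiter-Glo 72 h later. IC50 from sigmoidal fit. At least two independent experiments.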

[18] = test system: RERF-LC-AI; test: Antiproliferative activity against human RERF-LC-AI cells assessed as inhibition of cell growth incubated for 72 hrs by cell-titer glo assay; type: functional, cell-based; method in brief: as §2
[19] = test system: SU-DHL-1; test: Antiproliferative activity against human SU-DHL-1 cells assessed as inhibition of cell growth incubated for 72 hrs by cell-titer glo assay; type: functional, cell-based; details: SU-DHL-1, 72 h
[20] = Antiproliferative activity against human GM03798 cells assessed as inhibition of cell growth incubated for 72 hrs by cell-titer glo assay; type: functional, cell-based; details: GM03798, 72 h; method in brief: as §1
[21] = Half-life in Beagle dog at 5 mg/kg, iv by LC-MS analysis; type: ADME, organism-based, Canis lupus familiaris; details: in vivo
[22] = Cmax in nu/nu mouse at 10 mg/kg, iv by LC-MS analysis; type: ADME, organism-based; details: in vivo
[23] = Half-life in Sprague-Dawley rat at 10 mg/kg, po by LC-MS analysis; type: ADME, organism-based; details: in vivo
[24] = test system: A2780; test: Induction of cell cycle arrest in human A2780 cells assessed as accumulation of cells in G2/M phase by measuring PLK1 phosphorylation on Thr210 incubated for 24 hrs by Western blotting analysis; type: functional, cell-based; details: dose 0.02-0.2 µmol/L
Method in brief: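 A2780 ovarian carcinoma cells treated 24 h with a range of concentrations, with DMSO and nocodazole controls. 20 µg protein extract separated by SDS-PAGE and immunoblotted with chemiluminescent detection. Probed for total and phospho-Thr210 PLK1, phospho-Ser10 histone H3, phospho-Thr199 NPM and phospho-Tyr15 CDK1. Total NPM, tubulin and total CDK1 served as loading controls.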

[25] = test system: U2OS; test: Induction of apoptosis in human U2OS cells assessed as colocalization of cells by measuring activation of caspase 3 incubated for 24 hrs by DRAQ 5 staining based high content imaging assay relative to control; type: functional
[26] = test system: HCT-116; test: Antitumor activity against human HCT-116 cells xenografted in nu/nu mouse assessed as tumor growth inhibition at 45 mg/kg, iv administered for 3 days relative to control; type: functional; details: HCT-116, 72 h, time 3 day, read-out: TGI
[27] = test system: A2780; test: In vivo inhibition of PLK1 in human A2780 cells xenografted in nu/nu mouse assessed as increased TCTP phosphorylation on Ser46 at 60 mg/kg, po administered for 6 to 12 hrs hrs by Western blotting analysis; type: functional, organism-based; details: time lower 6.0 hrs, time upper […]
[28] = test system: A2780; test: Induction of mitosis in human A2780 cells xenografted in nu/nu mouse assessed as increased NPM phosphorylation on Thr199 at 60 mg/kg, po administered for 2 to 6 hrs by immunohistochemistry analysis; type: functional, organism-based; details: time 2-6 hrs

`CN1CCN(c2ccc(OC(F)(F)F)c(Nc3ncc4c(n3)-c3c(c(C(N)=O)nn3CCO)CC4)c2)CC1` [ONVANSERTIB] showed an inhibition [1] of 89.7%, an Activity [2] of 96% and an Activity [3] of 125%. For the same compound, the Activity [4] was 127%, the Activity [5] was 85% and the Activity [6] was 118%. It also gave an Activity [7] of 71%, an Activity [8] of 64% and an Activity [9] of 90%. It also gave an Activity [10] of 113%, an Activity [11] of 93% and a pIC50 [12] of 7.72. The pIC50 [13] was 7.03, the pIC50 [14] was 7.49 and the pIC50 [15] was 6.97. The pIC50 [16] was 6.21, the pIC50 [17] was 7.25 and the pIC50 [18] was 7.05. The pIC50 [19] was 7.02, the pIC50 [20] was 7.26 and the half-life [21] was 3.9 h. For the same compound, the Cmax [22] was 8.3 µM, the half-life [23] was 3.1 h and the Activity [24] was “Dose-Dependent Effect”. The Activity [25] was 13%, the inhibition in vivo at 45 mg/kg [26] was 83% and the inhibition [27] was “inactive”. The Activity [28] was “Active”.
